According to ChEMBL document CHEMBL4316603, “Fluorination of Photoswitchable Muscarinic Agonists Tunes Receptor Pharmacology and Photochromic Properties” (J Med Chem, 2019):

What was measured:
[1] = target: T1, Muscarinic acetylcholine receptor M1 (Homo sapiens, UniProt P11229); assay: Agonist activity at human muscarinic M1 receptor expressed in HEK293T cells co-expressing Galpha subunit and PLC-beta3 by split luciferase complementation assay; type: cell-based
T1 sequence (P11229 whole entry): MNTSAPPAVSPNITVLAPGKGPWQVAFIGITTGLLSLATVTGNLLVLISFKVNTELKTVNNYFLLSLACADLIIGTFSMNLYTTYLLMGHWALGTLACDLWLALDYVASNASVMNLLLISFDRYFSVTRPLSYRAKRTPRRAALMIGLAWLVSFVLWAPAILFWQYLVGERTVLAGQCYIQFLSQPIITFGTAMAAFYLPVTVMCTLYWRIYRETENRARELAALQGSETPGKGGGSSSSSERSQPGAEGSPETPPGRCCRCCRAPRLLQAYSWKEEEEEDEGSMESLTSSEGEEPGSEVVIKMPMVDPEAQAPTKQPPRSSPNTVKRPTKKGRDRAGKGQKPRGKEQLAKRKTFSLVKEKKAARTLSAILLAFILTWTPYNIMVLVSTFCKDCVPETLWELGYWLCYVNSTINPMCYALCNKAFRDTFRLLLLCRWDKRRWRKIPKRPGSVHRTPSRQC

[2] = Chemical stability of the compound at 50 uM incubated for 120 mins under dark conditions by UV-vis spectroscopic analysis; type: physicochemical; conditions: 2 h
[3] = target: Muscarinic acetylcholine receptor; assay: Displacement of [3H]-QNB from muscarinic receptor in rat brain membranes incubated for 45 mins under dark conditions by radioligand binding assay; type: cell membranes
Outline: (§1)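 Rat brain cortex membranes (meninges and white matter removed, homogenized and centrifuged twice at 50,000 x g, stored at -80 °C). Each tube held 20 μg membrane protein, 200 pM [³H]QNB and competitor at varying concentrations in 10 mM Tris-HCl pH 7.0 with 6 mM MgCl₂, incubated 45 min at 25 °C. Nonspecific binding was defined with 2 μM atropine. Samples were filtered on glass fiber, washed twice with ice-cold buffer and counted by scintillation.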

[4] = target: Muscarinic acetylcholine receptor; assay: Displacement of [3H]-QNB from muscarinic receptor in rat brain membranes incubated for 45 mins under irradiation exposure at 365 nm by radioligand binding assay; type: cell membranes; outline: as §1

Compound | pEC50 [1] | Stability [2] | pIC50 [3] | pIC50 [4]
C[N+](C)(C)CC#CCOC1=NOCC1 | 8.9 |  |  | 
C[N+](C)(CC#CCOC1=NOCC1)Cc1cc(F)c(/N=N\c2c(F)cccc2F)c(F)c1.[Br-] | 7.14 | Stable |  | 
C[N+](C)(CC#CCOC1=NOCC1)CCCCCC[N+](C)(C)CC#CCOC1=NOCC1 | 6.77 |  |  | 
C[N+](C)(CC#CCOC1=NOCC1)CCCC[N+](C)(C)CC#CCOC1=NOCC1 | 6.49 |  |  | 
C[N+](C)(CC#CCOC1=NOCC1)CCCCCCCC[N+](C)(C)CC#CCOC1=NOCC1 | 6.89 |  |  | 
C[N+](C)(CC#CCOC1=NOCC1)Cc1cc(F)c(/N=N/c2c(F)cccc2F)c(F)c1.[Br-] | 7.2 | Stable | 5.25 | 5.4
C[N+](C)(CC#CCOC1=NOCC1)Cc1cc(F)c(/N=N/c2c(F)cc(C[N+](C)(C)CC#CCOC3=NOCC3)cc2F)c(F)c1.[Br-].[Br-] | 8.97 | Stable | 6.82 | 6.44
C[N+](C)(CC#CCOC1=NOCC1)Cc1ccc(/N=N\c2ccc(C[N+](C)(C)CC#CCOC3=NOCC3)cc2)cc1.[Br-].[Br-] | 7.49 | Stable |  | 
C[N+](C)(CC#CCOC1=NOCC1)Cc1ccc(/N=N/c2ccccc2)cc1.[Br-] | 5.49 | Stable | 5.15 | 5.13
C[N+](C)(CC#CCOC1=NOCC1)Cc1cc(F)c(/N=N\c2c(F)cc(C[N+](C)(C)CC#CCOC3=NOCC3)cc2F)c(F)c1.[Br-].[Br-] | 8.3 | Stable |  | 
C[N+](C)(CC#CCOC1=NOCC1)Cc1ccc(/N=N\c2ccccc2)cc1.[Br-] | 5.68 | Stable |  | 
C[N+](C)(CC#CCOC1=NOCC1)CCCCCCCCCC[N+](C)(C)CC#CCOC1=NOCC1 | 7.86 |  |  | 
